Experimental data taken from ChEMBL document CHEMBL1141783, “Neuroprotective and antioxidant activity of compounds from the aerial parts of Dioscorea opposita” (2005).

Experiments:
Brain [1] = assay: Antioxidant activity in rat brain assessed as malondialdehyde level at 217 uM by thiobarbituric acid method; format: functional
How it was run: (§1)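 Rat brain MDA was measured by the thiobarbituric acid method, following a previously published protocol. Each compound was tested at three final concentrations. Freshly prepared vitamin C served as the positive control.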

[2] = Neuroprotective activity in Swiss-Webster mouse neocortical cells with oxygen and glucose deprivation assessed as decrease in lactic dehydrogenase leakage at 21.7 uM; format: functional; parameters: scale not given: the % may be the effect or the level left
How it was run: (§2)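 Cultured neocortical cells were exposed to OGD with compound at one of three final concentrations; controls received the same volume of glucose-free Earle's buffer instead. For OGD, the chamber was flushed with 95% N2/5% CO2 for 10 min, sealed, and kept at 37 °C for 25 min, followed by 30 min under normal conditions. The treatment was repeated twice, and cells were held 6 h at 37 °C after the last one. LDH was measured in medium and in freeze-thaw lysate. Leakage = extracellular/(extracellular+intracellular) ×100%.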

Brain [3] = assay: Antioxidant activity in rat brain assessed as malondialdehyde level at 2.17 uM by thiobarbituric acid method; format: functional; how it was run: as §1
Brain [4] = assay: Antioxidant activity in rat brain assessed as malondialdehyde level at 21.7 uM by thiobarbituric acid method; format: functional; how it was run: as §1
[5] = Neuroprotective activity in Swiss-Webster mouse neocortical cells with oxygen and glucose deprivation assessed as decrease in lactic dehydrogenase leakage at 217 uM; format: functional; parameters: scale not given: the % may be the effect or the level left; how it was run: as §2
Plasma [6] = assay: Antioxidant activity in New Zealand White rabbit plasma assessed as increase in conjugated diene formation at 21.7 uM by thiobarbituric acid method; format: functional, Oryctolagus cuniculus
How it was run: (§3)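 LDL was isolated from New Zealand White rabbit plasma, and its susceptibility to oxidation was measured by a previously published method. Each compound was tested at three final concentrations. Freshly prepared vitamin C served as the positive control.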

Plasma [7] = assay: Antioxidant activity in New Zealand White rabbit plasma assessed as increase in conjugated diene formation at 217 uM by thiobarbituric acid method; format: functional, Oryctolagus cuniculus; how it was run: as §3
Plasma [8] = assay: Antioxidant activity in New Zealand White rabbit plasma assessed as increase in conjugated diene formation at 2.17 uM by thiobarbituric acid method; format: functional, Oryctolagus cuniculus; how it was run: as §3
[9] = Neuroprotective activity in Swiss-Webster mouse neocortical cells with oxygen and glucose deprivation assessed as decrease in lactic dehydrogenase leakage at 2.17 uM; format: functional; parameters: scale not given: the % may be the effect or the level left; how it was run: as §2
[10] = Neuroprotective activity in Swiss-Webster mouse neocortical cells with oxygen and glucose deprivation assessed as decrease in lactic dehydrogenase leakage at 370 uM; format: functional; parameters: scale not given: the % may be the effect or the level left; how it was run: as §2
Brain [11] = assay: Antioxidant activity in rat brain assessed as malondialdehyde level at 37 uM by thiobarbituric acid method; format: functional; how it was run: as §1
Plasma [12] = assay: Antioxidant activity in New Zealand White rabbit plasma assessed as increase in conjugated diene formation at 37 uM by thiobarbituric acid method; format: functional, Oryctolagus cuniculus; how it was run: as §3
Brain [13] = assay: Antioxidant activity in rat brain assessed as malondialdehyde level at 370 uM by thiobarbituric acid method; format: functional; how it was run: as §1
Plasma [14] = assay: Antioxidant activity in New Zealand White rabbit plasma assessed as increase in conjugated diene formation at 3.70 uM by thiobarbituric acid method; format: functional, Oryctolagus cuniculus; how it was run: as §3
Brain [15] = assay: Antioxidant activity in rat brain assessed as malondialdehyde level at 3.70 uM by thiobarbituric acid method; format: functional; how it was run: as §1
Plasma [16] = assay: Antioxidant activity in New Zealand White rabbit plasma assessed as increase in conjugated diene formation at 370 uM by thiobarbituric acid method; format: functional, Oryctolagus cuniculus; how it was run: as §3
[17] = Neuroprotective activity in Swiss-Webster mouse neocortical cells with oxygen and glucose deprivation assessed as decrease in lactic dehydrogenase leakage at 3.70 uM; format: functional; parameters: scale not given: the % may be the effect or the level left; how it was run: as §2
[18] = Neuroprotective activity in Swiss-Webster mouse neocortical cells with oxygen and glucose deprivation assessed as decrease in lactic dehydrogenase leakage at 37 uM; format: functional; parameters: scale not given: the % may be the effect or the level left; how it was run: as §2
Plasma [19] = assay: Antioxidant activity in New Zealand White rabbit plasma assessed as increase in conjugated diene formation at 568 uM by thiobarbituric acid method; format: functional, Oryctolagus cuniculus; how it was run: as §3
Brain [20] = assay: Antioxidant activity in rat brain assessed as malondialdehyde level at 568 uM by thiobarbituric acid method; format: functional; how it was run: as §1

Structure (SMILES) | Activity (Brain [1]) [nmol/mg protein] | Activity [2] [%] | Activity (Brain [3]) [nmol/mg protein] | Activity (Brain [4]) [nmol/mg protein] | Activity [5] [%] | Activity (Plasma [6]) [%] | Activity (Plasma [7]) [%] | Activity (Plasma [8]) [%] | Activity [9] [%] | Activity [10] [%] | Activity (Brain [11]) [nmol/mg protein] | Activity (Plasma [12]) [%] | Activity (Brain [13]) [nmol/mg protein] | Activity (Plasma [14]) [%] | Activity (Brain [15]) [nmol/mg protein] | Activity (Plasma [16]) [%] | Activity [17] [%] | Activity [18] [%] | Activity (Plasma [19]) [%] | Activity (Brain [20]) [nmol/mg]
COc1cc(-c2cc(=O)c3c(O)cc(O[C@@H]4O[C@H](CO)[C@@H](O)[C@H](O)[C@H]4O)cc3o2)ccc1O | 0.95 | 22.51 | 1.37 | 1.19 | 21.99 | 66.21 | 11.52 | 62.24 | 27.35 | – | – | – | – | – | – | – | – | – | – | –
COC1=CC(=O)c2c(ccc3cc(O)c(O)cc23)C1=O | – | – | – | – | – | – | – | – | – | 36.58 | 1.43 | 112.97 | 1.23 | 67.46 | 1.52 | 95.09 | 38.3 | 41.09 | – | –
COc1cc(-c2cc(=O)c3c(O)cc(O)cc3o2)ccc1O[C@@H]1O[C@H](CO)[C@@H](O)[C@H](O)[C@H]1O | 1.16 | 22.74 | 1.46 | 1.43 | 21.14 | 30.16 | 0.32 | 51.62 | 25.52 | – | – | – | – | – | – | – | – | – | – | –
O=C1O[C@H]([C@@H](O)CO)C(O)=C1O [ASCORBIC ACID] | – | – | – | – | – | – | – | – | – | – | – | – | – | – | – | – | – | – | 0.17 | 1.35
